ChEMBL document CHEMBL4020742, “Design and optimization of purine derivatives as in vivo active PDE10A inhibitors” (Bioorg Med Chem, 2017)

Target: CYP3A4 (Homo sapiens, UniProt P08684)
Assay: (§1) Inhibition of CYP3A4 in human microsomes at 10 uM using midazolam as substrate preincubated for 5 mins followed by NADPH addition measured 20 mins relative to control
Type: ADME
Settings: human microsomes, probe midazolam, read-out: TDI; call rule not given here
Outline: (§2)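 Pooled human microsomes (0.2 mg/mL) in 100 mM phosphate pH 7.4 with a probe cocktail: midazolam 10 µM, dextromethorphan 10 µM, diclofenac 20 µM, phenacetin 100 µM, mephenytoin 100 µM. Test compound was 10 µM; organic solvent was under 1%. After 5 min preincubation at 37 °C, 1 mmol/L NADPH was added and the reaction ran 20 min, keeping substrate conversion below 20%. Metabolite formation was expressed relative to PBS control.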

CYP3A4, sequence (P08684 whole entry): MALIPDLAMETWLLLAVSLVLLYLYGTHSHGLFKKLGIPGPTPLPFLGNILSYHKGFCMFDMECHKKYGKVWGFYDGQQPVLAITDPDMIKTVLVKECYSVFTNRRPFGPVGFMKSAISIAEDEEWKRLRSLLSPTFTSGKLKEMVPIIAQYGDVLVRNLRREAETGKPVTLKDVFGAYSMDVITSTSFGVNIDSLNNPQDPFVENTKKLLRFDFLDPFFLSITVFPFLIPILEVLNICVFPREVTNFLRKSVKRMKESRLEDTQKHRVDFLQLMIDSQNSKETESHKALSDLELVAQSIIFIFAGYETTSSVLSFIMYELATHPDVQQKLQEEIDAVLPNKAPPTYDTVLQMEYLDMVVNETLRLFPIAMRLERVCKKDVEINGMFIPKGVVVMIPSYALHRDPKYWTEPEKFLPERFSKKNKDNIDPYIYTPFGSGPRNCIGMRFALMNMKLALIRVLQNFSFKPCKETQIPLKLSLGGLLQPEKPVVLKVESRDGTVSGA

inhibition at 20 min, 10 µM [%]	SMILES
42	COc1ccc(-c2ccc(CNc3c(C)nc4c(N5CCOCC5)nccn34)cc2)cc1OC

Target: T1, Cytochrome P450 3A4 (Homo sapiens, UniProt P08684)
Assay: as §1
Type: ADME
Settings: microsomes, 20 min, 10 µM
Outline: as §2

T1 sequence (P08684 whole entry): as above

TDI	SMILES
Not Active	Cc1ccc(-c2ccc(Cn3cnc4c(N5CCOCC5)ncnc43)cc2)cc1

Target: T2, cAMP and cAMP-inhibited cGMP 3',5'-cyclic phosphodiesterase 10A (Homo sapiens, UniProt Q9Y233)
Assay: (§3) Inhibition of recombinant human N-terminal GST-tagged PDE10A1 (2 to 789 residues) expressed in baculovirus infected Sf9 cells at 5 uM using fluorescein-labeled cAMP as substrate preincubated for 15 mins followed by substrate addition measured after 30 mins by IMAP fluorescence polarization assay relative to control
Settings: not given
Outline: (§4)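 Recombinant PDE4A1A, PDE2A1 or PDE10A1 was incubated with compound (1% DMSO, duplicate) for 15 min at RT. Fluorescein-cAMP was then added for 30 min at RT, and the reaction was stopped with IMAP binding reagent (1 h, dark). FP was read at Ex485/Em535. Inhibition was set against no-enzyme and DMSO controls. IC50 came from a four-parameter logistic fit; values are the mean of at least two measurements.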

T2 sequence (Q9Y233 whole entry, the tested form may be a part): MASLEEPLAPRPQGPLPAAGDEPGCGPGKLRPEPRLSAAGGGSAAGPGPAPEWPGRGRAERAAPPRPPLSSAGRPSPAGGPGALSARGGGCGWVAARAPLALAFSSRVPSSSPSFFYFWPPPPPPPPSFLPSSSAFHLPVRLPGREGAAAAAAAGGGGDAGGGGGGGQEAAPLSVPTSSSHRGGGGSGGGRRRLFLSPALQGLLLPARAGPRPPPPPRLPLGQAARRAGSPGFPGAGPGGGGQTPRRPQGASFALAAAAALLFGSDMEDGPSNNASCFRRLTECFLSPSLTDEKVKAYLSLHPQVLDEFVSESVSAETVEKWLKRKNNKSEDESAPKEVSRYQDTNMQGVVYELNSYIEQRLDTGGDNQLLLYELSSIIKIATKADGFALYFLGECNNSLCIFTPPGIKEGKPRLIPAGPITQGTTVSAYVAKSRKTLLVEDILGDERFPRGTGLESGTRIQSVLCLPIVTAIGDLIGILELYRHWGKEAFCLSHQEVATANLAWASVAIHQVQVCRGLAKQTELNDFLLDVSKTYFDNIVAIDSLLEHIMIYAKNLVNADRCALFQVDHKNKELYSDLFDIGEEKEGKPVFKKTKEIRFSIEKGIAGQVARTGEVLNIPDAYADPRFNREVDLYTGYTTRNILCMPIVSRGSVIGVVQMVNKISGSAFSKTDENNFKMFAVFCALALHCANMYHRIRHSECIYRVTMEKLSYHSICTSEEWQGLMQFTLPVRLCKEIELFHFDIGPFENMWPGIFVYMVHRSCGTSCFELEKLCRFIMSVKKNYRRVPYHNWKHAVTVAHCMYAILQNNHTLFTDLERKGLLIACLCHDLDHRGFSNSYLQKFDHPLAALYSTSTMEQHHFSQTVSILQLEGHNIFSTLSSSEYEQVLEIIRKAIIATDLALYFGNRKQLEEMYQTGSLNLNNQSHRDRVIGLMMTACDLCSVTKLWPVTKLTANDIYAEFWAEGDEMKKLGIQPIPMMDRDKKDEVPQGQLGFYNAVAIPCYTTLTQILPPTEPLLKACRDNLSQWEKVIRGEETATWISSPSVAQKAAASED

inhibition [%]	SMILES
97	Cc1ccc(-c2ccc(Cn3cnc4c(N5CCOCC5)ncnc43)cc2)cc1
92	COc1ccc(-c2ccc(CNc3c(C)nc4c(N5CCOCC5)nccn34)cc2)cc1OC

Target: T3, CYP1A2 (Homo sapiens, UniProt P05177)
T3 sequence (P05177 whole entry): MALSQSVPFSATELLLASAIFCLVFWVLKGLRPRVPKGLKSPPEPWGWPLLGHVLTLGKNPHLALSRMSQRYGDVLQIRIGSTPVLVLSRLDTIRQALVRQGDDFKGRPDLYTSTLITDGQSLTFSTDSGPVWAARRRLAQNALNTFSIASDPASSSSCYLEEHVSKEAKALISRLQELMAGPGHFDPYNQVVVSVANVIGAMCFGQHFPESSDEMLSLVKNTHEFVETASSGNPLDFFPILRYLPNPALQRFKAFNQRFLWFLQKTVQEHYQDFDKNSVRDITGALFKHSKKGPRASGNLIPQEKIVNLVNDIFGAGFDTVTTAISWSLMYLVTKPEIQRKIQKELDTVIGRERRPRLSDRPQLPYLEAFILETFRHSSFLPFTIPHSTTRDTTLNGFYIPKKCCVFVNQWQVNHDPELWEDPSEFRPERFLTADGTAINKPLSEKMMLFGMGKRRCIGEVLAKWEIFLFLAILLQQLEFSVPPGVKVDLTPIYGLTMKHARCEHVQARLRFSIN
Assay: Inhibition of CYP1A2 in human microsomes at 10 uM using phenacetin as substrate preincubated for 5 mins followed by NADPH addition measured 20 mins relative to control
Type: ADME
Settings: probe phenacetin, read-out: TDI
Outline: as §2

inhibition at 20 min, 10 µM [%]	SMILES
12	Cc1ccc(-c2ccc(Cn3cnc4c(N5CCOCC5)ncnc43)cc2)cc1
29	COc1ccc(-c2ccc(CNc3c(C)nc4c(N5CCOCC5)nccn34)cc2)cc1OC

Target: Cytochrome P450 2D6 (Homo sapiens, UniProt P10635)
Assay: […] of CYP2D6 in human microsomes at 10 uM using dextromethorphan as substrate preincubated for 5 mins followed by NADPH addition measured 20 mins relative to control
Type: ADME
Settings: microsomes, 20 min, 10 µM

Cytochrome P450 2D6, sequence (P10635 whole entry): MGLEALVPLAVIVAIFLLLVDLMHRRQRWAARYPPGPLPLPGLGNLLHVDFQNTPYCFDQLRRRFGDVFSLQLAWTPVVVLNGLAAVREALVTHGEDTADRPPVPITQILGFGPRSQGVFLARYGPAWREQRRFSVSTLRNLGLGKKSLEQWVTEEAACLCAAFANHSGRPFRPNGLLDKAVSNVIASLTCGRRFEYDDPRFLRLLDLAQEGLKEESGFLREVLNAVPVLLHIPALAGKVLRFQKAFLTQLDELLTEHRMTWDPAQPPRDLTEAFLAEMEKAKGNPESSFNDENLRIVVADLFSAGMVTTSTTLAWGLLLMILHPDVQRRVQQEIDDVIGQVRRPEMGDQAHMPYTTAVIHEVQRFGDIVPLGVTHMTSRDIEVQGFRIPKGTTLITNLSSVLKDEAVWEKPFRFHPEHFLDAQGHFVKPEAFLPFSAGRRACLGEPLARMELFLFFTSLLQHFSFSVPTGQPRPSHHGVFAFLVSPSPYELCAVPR

TDI	SMILES
Not Active	Cc1ccc(-c2ccc(Cn3cnc4c(N5CCOCC5)ncnc43)cc2)cc1
Not Active	COc1ccc(-c2ccc(CNc3c(C)nc4c(N5CCOCC5)nccn34)cc2)cc1OC

Test system: not listed separately
Assay: Half life in human liver microsomes at 1 uM preincubated for 5 mins followed by NADPH addition measured up to 30 mins by LC-MS/MS analysis
Type: ADME, microsome
Settings: not given
Outline: (§5)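 Liver microsomes (0.5 mg/mL) plus 1 µM compound were preincubated 5 min at 37 °C in 0.1 M phosphate buffer pH 7.4 containing EDTA and MgCl₂. NADPH started the reaction. Samples at 0, 5, 10 and 30 min were quenched with cold acetonitrile containing tinidazole internal standard and centrifuged. Parent remaining was quantified by LC/MS/MS.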

half-life at 1 µM [min]	SMILES
22.4	Cc1ccc(-c2ccc(Cn3cnc4c(N5CCOCC5)ncnc43)cc2)cc1
18.2	COc1ccc(-c2ccc(CNc3c(C)nc4c(N5CCOCC5)nccn34)cc2)cc1OC

Target: Cytochrome P450 2C9 (Homo sapiens, UniProt P11712)
Assay: […] of CYP2C9 in human microsomes at 10 uM using diclofenac as substrate preincubated for 5 mins followed by NADPH addition measured 20 mins relative to control
Type: ADME
Settings: microsomes, 20 min, 10 µM

Cytochrome P450 2C9, sequence (P11712 whole entry): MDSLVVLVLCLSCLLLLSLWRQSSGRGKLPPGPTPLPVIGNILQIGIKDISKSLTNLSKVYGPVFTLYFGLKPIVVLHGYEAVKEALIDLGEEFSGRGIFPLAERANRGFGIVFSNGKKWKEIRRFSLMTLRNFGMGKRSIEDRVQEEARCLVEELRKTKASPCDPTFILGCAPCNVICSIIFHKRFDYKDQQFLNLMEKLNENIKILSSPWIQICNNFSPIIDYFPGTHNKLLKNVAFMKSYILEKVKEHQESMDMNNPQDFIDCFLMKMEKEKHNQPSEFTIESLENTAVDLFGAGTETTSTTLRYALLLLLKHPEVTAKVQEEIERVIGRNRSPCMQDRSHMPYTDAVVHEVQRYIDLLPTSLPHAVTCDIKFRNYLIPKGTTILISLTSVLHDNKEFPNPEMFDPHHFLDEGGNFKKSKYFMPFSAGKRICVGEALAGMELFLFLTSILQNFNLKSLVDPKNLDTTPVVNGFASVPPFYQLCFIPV

TDI	SMILES
Not Active	Cc1ccc(-c2ccc(Cn3cnc4c(N5CCOCC5)ncnc43)cc2)cc1
Not Active	COc1ccc(-c2ccc(CNc3c(C)nc4c(N5CCOCC5)nccn34)cc2)cc1OC

Target: T2, cAMP and cAMP-inhibited cGMP 3',5'-cyclic phosphodiesterase 10A
Assay: Inhibition of recombinant human N-terminal GST-tagged PDE10A1 (2 to 789 residues) expressed in baculovirus infected Sf9 cells using fluorescein-labeled cAMP as substrate preincubated for 15 mins followed by substrate addition measured after 30 mins by IMAP fluorescence polarization assay
Settings: not given
Outline: as §4

IC50 [nM]	SMILES
75	Cc1ccc(-c2ccc(Cn3cnc4c(N5CCOCC5)ncnc43)cc2)cc1
452	COc1ccc(-c2ccc(CNc3c(C)nc4c(N5CCOCC5)nccn34)cc2)cc1OC

Target: T1, Cytochrome P450 3A4
Assay: Time-dependent inhibition of CYP3A4 in human microsomes at 10 uM using midazolam as substrate preincubated for 5 mins followed by NADPH addition measured 20 mins relative to control
Type: ADME
Settings: microsomes, 20 min, 10 µM

TDI	SMILES
Not Active	Cc1ccc(-c2ccc(Cn3cnc4c(N5CCOCC5)ncnc43)cc2)cc1
Not Active	COc1ccc(-c2ccc(CNc3c(C)nc4c(N5CCOCC5)nccn34)cc2)cc1OC

Target: CYP2C9 (Homo sapiens, UniProt P11712)
Assay: Inhibition of CYP2C9 in human microsomes at 10 uM using diclofenac as substrate preincubated for 5 mins followed by NADPH addition measured 20 mins relative to control
Type: ADME
Settings: human microsomes, probe diclofenac, read-out: TDI
Outline: as §2

CYP2C9, sequence (P11712 whole entry): as above

inhibition at 20 min, 10 µM [%]	SMILES
30	Cc1ccc(-c2ccc(Cn3cnc4c(N5CCOCC5)ncnc43)cc2)cc1
41	COc1ccc(-c2ccc(CNc3c(C)nc4c(N5CCOCC5)nccn34)cc2)cc1OC

Target: T4, Cytochrome P450 2C19 (Homo sapiens, UniProt P33261)
Assay: […] of CYP2C19 in human microsomes at 10 uM using mephenytoin as substrate preincubated for 5 mins followed by NADPH addition measured 20 mins relative to control
Type: ADME
Settings: microsomes, 20 min, 10 µM

T4 sequence (P33261 whole entry): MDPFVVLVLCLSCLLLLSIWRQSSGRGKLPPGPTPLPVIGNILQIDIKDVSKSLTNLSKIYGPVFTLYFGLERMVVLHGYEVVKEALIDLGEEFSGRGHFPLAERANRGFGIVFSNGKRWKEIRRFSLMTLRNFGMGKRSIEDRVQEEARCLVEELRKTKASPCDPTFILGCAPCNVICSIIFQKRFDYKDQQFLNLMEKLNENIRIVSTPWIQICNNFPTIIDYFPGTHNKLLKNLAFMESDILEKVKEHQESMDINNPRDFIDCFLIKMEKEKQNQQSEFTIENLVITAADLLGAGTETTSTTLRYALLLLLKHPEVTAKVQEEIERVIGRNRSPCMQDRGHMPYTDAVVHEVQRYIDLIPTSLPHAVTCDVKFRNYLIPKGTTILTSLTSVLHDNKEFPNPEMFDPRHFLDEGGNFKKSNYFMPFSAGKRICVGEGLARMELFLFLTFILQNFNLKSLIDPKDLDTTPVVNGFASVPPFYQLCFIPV

TDI	SMILES
Not Active	Cc1ccc(-c2ccc(Cn3cnc4c(N5CCOCC5)ncnc43)cc2)cc1
Not Active	COc1ccc(-c2ccc(CNc3c(C)nc4c(N5CCOCC5)nccn34)cc2)cc1OC

Target: CYP2C19 (Homo sapiens, UniProt P33261)
Assay: (§6) Inhibition of CYP2C19 in human microsomes at 10 uM using mephenytoin as substrate preincubated for 5 mins followed by NADPH addition measured 20 mins relative to control
Type: ADME
Settings: human microsomes, probe mephenytoin, read-out: TDI
Outline: as §2

CYP2C19, sequence (P33261 whole entry): as above

inhibition at 20 min, 10 µM [%]	SMILES
44	Cc1ccc(-c2ccc(Cn3cnc4c(N5CCOCC5)ncnc43)cc2)cc1

Target: T4, Cytochrome P450 2C19
Assay: as §6
Type: ADME
Settings: microsomes, 20 min, 10 µM
Outline: as §2

TDI	SMILES
Not Active	COc1ccc(-c2ccc(CNc3c(C)nc4c(N5CCOCC5)nccn34)cc2)cc1OC

Test system: not listed separately
Assay: Half life in mouse liver microsomes at 1 uM preincubated for 5 mins followed by NADPH addition measured up to 30 mins by LC-MS/MS analysis
Type: ADME, microsome
Settings: not given
Outline: as §5

half-life at 1 µM [min]	SMILES
49.5	Cc1ccc(-c2ccc(Cn3cnc4c(N5CCOCC5)ncnc43)cc2)cc1
12.8	COc1ccc(-c2ccc(CNc3c(C)nc4c(N5CCOCC5)nccn34)cc2)cc1OC

Target: CYP2D6 (Homo sapiens, UniProt P10635)
Assay: Inhibition of CYP2D6 in human microsomes at 10 uM using dextromethorphan as substrate preincubated for 5 mins followed by NADPH addition measured 20 mins relative to control
Type: ADME
Settings: human microsomes, probe dextromethorphan, read-out: TDI
Outline: as §2

CYP2D6, sequence (P10635 whole entry): as the sequence (P10635 whole entry) above

inhibition at 20 min, 10 µM [%]	SMILES
6	Cc1ccc(-c2ccc(Cn3cnc4c(N5CCOCC5)ncnc43)cc2)cc1
24	COc1ccc(-c2ccc(CNc3c(C)nc4c(N5CCOCC5)nccn34)cc2)cc1OC

Target: PDE2A1 (Homo sapiens, UniProt O00408)
Assay: as §3, with “N-terminal FLAG-tagged PDE2A1” for “N-terminal GST-tagged PDE10A1”, “to 941” for “to 789”, “at 1” for “at 5”
Settings: probe fluorescein-labeled cAMP
Outline: as §4

PDE2A1, sequence (O00408 whole entry): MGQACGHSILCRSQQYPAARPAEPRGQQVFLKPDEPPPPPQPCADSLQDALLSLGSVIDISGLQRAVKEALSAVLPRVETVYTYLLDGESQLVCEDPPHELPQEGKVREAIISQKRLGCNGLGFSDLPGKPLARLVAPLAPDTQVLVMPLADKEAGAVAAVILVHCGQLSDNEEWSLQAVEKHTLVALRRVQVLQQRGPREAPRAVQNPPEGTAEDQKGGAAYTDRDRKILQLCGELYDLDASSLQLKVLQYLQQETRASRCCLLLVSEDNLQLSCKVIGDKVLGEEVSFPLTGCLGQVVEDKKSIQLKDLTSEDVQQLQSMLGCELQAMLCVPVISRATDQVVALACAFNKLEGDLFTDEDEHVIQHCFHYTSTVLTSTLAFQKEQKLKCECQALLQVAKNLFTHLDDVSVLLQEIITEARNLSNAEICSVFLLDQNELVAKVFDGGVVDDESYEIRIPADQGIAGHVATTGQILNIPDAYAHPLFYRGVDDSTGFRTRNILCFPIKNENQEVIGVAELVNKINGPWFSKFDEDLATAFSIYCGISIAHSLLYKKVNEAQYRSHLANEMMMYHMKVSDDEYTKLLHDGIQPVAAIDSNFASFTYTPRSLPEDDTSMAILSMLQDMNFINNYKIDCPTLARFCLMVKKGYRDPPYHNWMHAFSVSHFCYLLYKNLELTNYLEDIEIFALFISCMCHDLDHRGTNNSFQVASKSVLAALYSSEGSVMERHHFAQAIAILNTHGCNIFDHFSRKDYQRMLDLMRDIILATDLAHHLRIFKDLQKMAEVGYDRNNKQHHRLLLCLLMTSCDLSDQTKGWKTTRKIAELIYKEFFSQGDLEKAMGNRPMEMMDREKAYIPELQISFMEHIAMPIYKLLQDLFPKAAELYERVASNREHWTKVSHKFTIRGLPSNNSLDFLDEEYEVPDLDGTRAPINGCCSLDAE

inhibition at 0.5 h, 1 µM [%]	SMILES
5	COc1ccc(-c2ccc(CNc3c(C)nc4c(N5CCOCC5)nccn34)cc2)cc1OC

Target: T3, CYP1A2
Assay: (§7) Time-dependent inhibition of CYP1A2 in human microsomes at 10 uM using phenacetin as substrate preincubated for 5 mins followed by NADPH addition measured 20 mins relative to control
Type: ADME
Settings: human microsomes, probe phenacetin, read-out: TDI

inhibition at 20 min, 10 µM [%]	SMILES
20	Cc1ccc(-c2ccc(Cn3cnc4c(N5CCOCC5)ncnc43)cc2)cc1

Target: T5, Cytochrome P450 1A2 (Homo sapiens, UniProt P05177)
T5 sequence (P05177 whole entry): T3 sequence (P05177 whole entry)
Assay: as §7
Type: ADME
Settings: microsomes, 20 min, 10 µM

TDI	SMILES
Not Active	COc1ccc(-c2ccc(CNc3c(C)nc4c(N5CCOCC5)nccn34)cc2)cc1OC
